Screens: PubChem, several laboratories
APP 5UTR inh = APP translation inhibition; 190,000 tested, 0.82% active; inhibition, % at 2 µM; SH-SY5Y APP 5'UTR-luciferase reporter, luminescence;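 active = inhibition above a set limit, derived from the sample mean plus 3 SD, cut at about 45% in these data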
b-catenin transl = beta-catenin nuclear translocation modulation | HeLa beta-catenin nuclear translocation, immunofluorescence imaging | nuclear translocation activity, % at 5 µM | 190,000 tested, 0.3% active;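 active = nuclear translocation activity above 50% at 5 µM, with a well cell count of 50 or more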;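 note: per-cell ratio of nuclear to cytoplasmic median beta-catenin stain intensity; plate controls were DMSO negative control for no effect and GSK-3 inhibitor IX positive control for full effect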
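Test system: human HeLa cells, endogenous beta-catenin. Times: 24 h compound exposure, 37°C. Measured by: beta-catenin immunofluorescence imaging with DAPI.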
MT stabilize HCS = microtubule stabilization, imaging screen. HeLa tubulin immunostaining HCS, 24 h; share of cells brighter than vehicle mean+2SD. % tubulin-high responders, % at 10 µM. 200,000 tested, 0.83% active;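 active = plate Z-score above 3 for both tubulin-high and condensed-nucleus cell shares, with cell loss under 80%, at 10 µM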;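 note: anti alpha tubulin signal scored within the nucleus-defined area of each cell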
Ba/F3 V617F tox = lowers viability of Ba/F3 cells expressing EpoR and JAK2V617F; ATP luminescence; inhibition, % at 5.6 µM; 220,000 tested, 1.1% active;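 active = inhibition above the campaign mean plus 3 SD over all tested compounds, cut at about 24% in these data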;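 note: cytokine-independent growth of Ba/F3 cells driven by EpoR plus mutant JAK2; 0% = DMSO-treated cells and 100% = JAK inhibitor I control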
BaF3 tox = counter-screen for JAK2V617F inhibitors: parental Ba/F3 viability inhibitors; AID 1486; 220,000 tested, 1.1% active; CellTiter-Glo ATP luminescence; inhibition, % at 5.6 µM;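 active = inhibition above a per-campaign cutoff, the mean inhibition of all tested compounds plus 3 SD, cut at about 27% in these data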;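 note: 0% = DMSO wells and 100% = JAK Inhibitor I control wells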
IEC-6 tox = counter-screen for KLF5 inhibitors: cytotoxicity in IEC-6 cells; IEC-6 cytotoxicity, luminescence viability; inhibition, % at 5 µM; 290,000 tested, 0.78% active; AID 1825; in the data active = inhibition above about 22%;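 note: 0% = plate median of test compound wells and 100% = cytotoxic reference compound wells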
Starred values were filed as active, the others as inactive; · = no result shown. An excerpt weighted towards active compounds, which were near 2.2% of everything screened.

SMILES | APP 5UTR inh | b-catenin transl | MT stabilize HCS | Ba/F3 V617F tox | BaF3 tox | IEC-6 tox
CCOc1ccc(Cl)cc1CNCCc1ccccc1F | · | 0.5 | · | 28.8* | 63.3* | 0.0
O=c1c2ccccc2nc(CSc2ncnc3nc[nH]c23)n1-c1ccccc1Cl | 5.3 | -4.3 | 3.3 | 11.5 | 16.8 | 4.6
CN[C@H]1C[C@H]2O[C@@](C)([C@H]1OC)n1c3ccccc3c3c4c(c5c6ccccc6n2c5c31)C(=O)NC4 | 94.8* | · | 11.5 | · | · | ·
CNC(=O)O/N=C/c1nn(C(=O)C(C)(C)C)cc1Br | · | -1.2 | · | -6.0 | 0.2 | -3.9
COC(=O)CSC1=NP(=S)(SCC(=O)OC)N2CCCC2=C1C#N (configuration not stated) | -0.1 | 3.8 | 3.0 | -0.2 | 77.7* | -2.9
O=[N+]([O-])/C=C1\NCCN1Cc1ccc(Cl)nc1 | 7.7 | -1.5 | 4.0 | 1.8 | 3.9 | -1.2
C[C@H]1O[C@@H](O[C@H]2[C@@H](O)C[C@H](O[C@H]3[C@@H](O)C[C@H](O[C@H]4CC[C@@]5(C)[C@H](CC[C@@H]6[C@@H]5CC[C@]5(C)[C@@H](C7=CC(=O)OC7)CC[C@]65O)C4)O[C@@H]3C)O[C@@H]2C)C[C@H](O)[C@@H]1O | 94.4* | 10.4 | 6.3 | -0.6 | 5.7 | 4.9
C[C@@H]1O[C@@H](O[C@H]2C[C@@H](O)[C@]3(CO)[C@H]4[C@H](O)C[C@]5(C)[C@@H](C6=CC(=O)OC6)CC[C@]5(O)[C@@H]4CC[C@]3(O)C2)[C@H](O)[C@H](O)[C@H]1O | 95.9* | 13.6 | 13.1 | -1.6 | 5.8 | -0.1
OCC[n+]1c2ccccc2nc2ccc(N3CCOCC3)cc21 | · | -1.9 | · | 18.9 | 31.1* | 8.4
O=C(NC1(C(F)(F)F)Oc2ccc(Cl)cc2O1)N1CCC2(CC1)OCCO2 (configuration not stated) | 47.8* | 3.5 | 3.1 | 44.4* | 19.9 | 4.1
COc1cccc(NP(=O)(Oc2ccccc2)Oc2ccccc2)c1 | 6.6 | -0.1 | 18.4* | 3.2 | 6.7 | 12.0
C[n+]1c(-c2ccccc2)cc(-c2ccc(Cl)cc2)cc1-c1ccccc1 | -5.7 | 1.3 | 5.5 | 46.4* | 29.8* | 7.7
CCN(CC)C(=O)c1ccc(NC(=O)Nc2ccccc2F)cc1 | -121.3 | -0.8 | 4.5 | 43.3* | 43.0* | 28.2*
Cn1c(O)c(/C=C/C=Nc2ccccc2)c(=O)n(C)c1=S | -15.4 | · | 10.0 | -1.5 | -1.7 | 0.3
O=C(N/N=C/c1c(O)n(CCc2ccccc2)c(=O)[nH]c1=O)c1ccccc1 | · | -3.6 | · | -2.2 | 0.6 | -1.5
Cn1c(NN=O)nc2ccccc21 | 75.2* | 0.3 | 1.4 | -0.2 | 4.1 | 9.8
C[C@H]1C[C@@H](C)C(=O)[C@@H]([C@H](O)CC2CC(=O)NC(=O)C2)C1 | 45.2* | 0.3 | 11.2 | 97.5* | 99.8* | 97.6*
Cn1cccc1/C=C1/C(=O)NC(=O)N(Cc2ccc(F)cc2)C1=O | · | 3.9 | · | 3.4 | 0.0 | -1.6
O=c1[nH]c(=O)n(-c2ccc(F)cc2)c(O)c1C=Nc1ccccc1N1CCCC1 | -1.5 | · | 2.7 | 5.1 | 38.4* | -1.5
O=c1c2ccccc2nc(CSc2ncnc3nc[nH]c23)n1-c1ccccc1 | -6.5 | · | 1.5 | 8.9 | 31.8* | 10.1
c1ccc2c(c1)[nH]c1cnccc12 | 3.8 | -1.8 | 4.2 | 3.3 | 11.0 | 1.1
Cc1c(/C=C2/CC3C4CC=C5CC(O)CCC5(C)C4CCC3(C)C2=O)cnn1C (configuration not stated) | -3.3 | · | 3.6 | 0.8 | 4.8 | 1.8
Cn1cccc1/C=C1/C(=O)NC(=S)N(Cc2ccc(F)cc2)C1=O | · | 53.7* | · | -0.6 | -1.3 | 1.1
COc1ccc(CCNCc2ccccc2F)cc1OC | 36.7 | -1.3 | 3.6 | -4.1 | 1.9 | 1.0
CC1=NCCc2c1[nH]c1ccccc21 | 1.1 | -1.2 | 3.3 | -1.4 | -0.7 | 4.4
SMILES | APP 5UTR inh | b-catenin transl | MT stabilize HCS | Ba/F3 V617F tox | BaF3 tox | IEC-6 tox
C=CCN1C(=O)NC(=O)/C(=C/c2ccc(N(C)C)c(Br)c2)C1=O | -11.3 | -2.0 | 4.2 | 2.7 | 7.1 | 6.1
O=C(c1ccc2c(c1)ncn2-c1ccc(F)cc1F)N1CCC2(CC1)OCCO2 | 0.2 | 0.1 | 20.5* | 1.1 | 7.2 | 0.5
CC1=CC(=C2C(=O)NC(=S)NC2=O)C=C(C(F)(F)F)N1Cc1ccccc1 | 90.4* | 23.8 | 15.2* | 5.2 | 13.7 | 9.3
Cn1cccc1/C=C1/C(=O)NC(=O)N(Cc2ccccc2)C1=O | 25.4 | 64.2* | 6.0 | -4.2 | 1.4 | 4.3
O=C(c1ccc(N2CCCCCC2)c([N+](=O)[O-])c1)N1CCC2(CC1)OCCO2 | 4.3 | -2.2 | · | 0.9 | 9.1 | 1.0
COc1ccc(-n2c(C)nc3cc(C(=O)N4CCC5(CC4)OCCO5)ccc32)cc1 | -0.4 | 0.0 | 24.0* | -4.2 | 1.3 | 1.7
CCN(CC)C(=O)c1ccc(NC(=O)CCCSc2ccccc2)cc1 | 7.8 | -0.3 | 3.4 | -0.5 | 3.2 | 5.5
COc1cc(OC)c(C=O)c(OC(=O)N(C)C)c1 | 10.3 | -3.2 | 2.0 | -0.4 | 0.3 | 4.6
Cc1ccccc1-n1c(O)c(/C=C2/C(c3ccccc3)=Nc3ccccc32)c(=O)[nH]c1=O | 62.3* | 37.9 | 8.7 | 77.6* | 68.9* | 78.5*
Cc1cc(C)cc(N2C(=O)NC(=O)/C(=C\C=C\c3ccco3)C2=O)c1 | 46.5* | -1.6 | 3.5 | 0.8 | 5.1 | -5.7
O=C(c1ccc2c3c(cccc13)CC2)C1CCCN(CC2CC2)C1 (configuration not stated) | 7.9 | 0.1 | 1.7 | 4.5 | 9.7 | 8.1
COP(=O)(OC)/C(C=O)=N/Nc1ccc([N+](=O)[O-])cc1 | -36.8 | -0.8 | 4.9 | 1.7 | 0.3 | 0.1
CN1CCC2(CC1)CC(NC=O)c1ccccc1O2 (configuration not stated) | -12.1 | -1.5 | 3.6 | 3.2 | 8.2 | -1.8
CC(C)N1CC=C(c2c[nH]c3ccccc23)CC1 | 3.0 | -5.0 | 4.2 | 86.9* | 64.7* | -3.9
O=c1c2ccccc2nc(/C=C/c2ccc([N+](=O)[O-])o2)n1-c1ccc(O)cc1 | 80.3* | 6.9 | 2.4 | 3.3 | 2.6 | -3.8
CCOc1cccc(=NC2CCCCC2)c2c(C)n(C)c(C)c12 | · | -1.2 | · | 72.8* | 64.7* | 3.1
Cn1cccc1/C=C1\C(=O)NC(=O)N(Cc2ccccc2)C1=O | · | 74.1* | · | -2.5 | -5.2 | 1.0
C=CCn1c(O)c(/C=N/N2CCCCC2)c(=O)[nH]c1=O | · | 0.0 | · | -0.1 | 5.5 | -3.9
CC1=CC(=C2C(=O)NC(=S)NC2=O)C=C(C(F)(F)F)N1CCc1ccccc1 | 92.4* | 2.6 | 25.1* | -0.9 | 8.2 | -3.5
Cc1nn(Cc2ccccc2)c(Cl)c1C(=O)OCC(=O)NCC1CCCO1 (configuration not stated) | 7.4 | 5.8 | 1.4 | 3.4 | 1.1 | 9.8
CC/C(=N\Nc1ccccc1)c1c(O)n(-c2ccc(OC)cc2)c(=O)[nH]c1=O | · | 1.8 | · | -1.9 | -1.8 | 2.9
